In general, MIC refers to the lowest concentration found to suppress growth. The ED50 is the dose that gives a 50% effect, or the effect in half of the subjects. Low values mean greater potency, high ones weaker potency.

Molecules are shown by their SMILES. In brackets after ≈: the same amount, converted by molar mass.

For twelve compounds, MIC and ED50 results are on record in ChEMBL document CHEMBL1122905, “4-Deoxypyrido[1',2':1,2]imidazo[5,4-c]rifamycin SV derivatives. A new series of semisynthetic rifamycins with high antibacterial activity and low gastroenteric absorption” (1985).

The subject of one assay is Klebsiella pneumoniae. The experiment in a line: Antimicrobial activity derived as minimum inhibitory concentration are determined using brain-heart infusion medium against Klebsiella Pneumoniae Ottaviani. In kind it is functional. The method in brief: (§1)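 Broth dilution in brain-heart infusion. Inoculum 10^6 cells/mL. MIC taken as the lowest antibiotic concentration preventing visible growth after 24 h at 35 °C.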

Assay [1] relates to Staphylococcus aureus. Put plainly: Antimicrobial activity derived as minimum inhibitory concentration are determined using brain-heart infusion medium against Staphylococcus aureus 209 P(FDA). In kind it is functional. The method in brief: as §1
For a further assay, the system named is Salmonella paratyphi. Put plainly: Antimicrobial activity derived as minimum inhibitory concentration are determined using brain-heart infusion medium against Salmonella paratyphi B0248 K(Sclavo). In kind it is functional, Salmonella enterica subsp. enterica serovar Paratyphi A. The settings on record: Salmonella enterica. In outline:
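Broth dilution in brain-heart infusion. Inoculum 10^6 cells/mL. Incubated 24 h at 35 °C. MIC taken as the lowest antibiotic concentration that prevented visible growth.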

Another assay deals with Escherichia coli. Put plainly: Antimicrobial activity derived as minimum inhibitory concentration are determined using brain-heart infusion medium against Escherichia coli ML/35. The format is functional. The method in brief: as §1
A further assay relates to Pseudomonas aeruginosa. Put plainly: Antimicrobial activity derived as minimum inhibitory concentration are determined using brain-heart infusion medium against Pseudomonas aeruginosa ATCC 10145. The format is functional. In outline:
as §1

For assay [2], the system named is Staphylococcus aureus. The experiment in a line: Effective dose against infection of the mice due to Staphylococcus aureus administered perorally. The format is functional. The settings on record: po.
Assay [3] has as its system Staphylococcus aureus. Put plainly: Effective dose against Staphylococcus aureus in mice for subcutaneous administration. The format is functional. The settings on record: sc.
Assay [4] relates to Staphylococcus aureus. The experiment in a line: Effective dose against Staphylococcus aureus in mice for peroral administration. The format is functional. The following applies: po.

Regarding `COC(=O)c1ccc[n+](-c2c3c(O)c4c(O)c(C)c5c(c4c2O)C(=O)C(C)(O/C=C/C(OC)C(C)C(OC(C)=O)C(C)C(O)C(C)C(O)C(C)/C=C/C=C(/C)C(=O)N3)O5)c1.[Br-]` (centres undefined), the MIC in the assay on Klebsiella pneumoniae is greater than 50 µg/mL; against Staphylococcus aureus [1] it was 0.07 µg/mL; with Salmonella paratyphi, 25 µg/mL; against Escherichia coli, greater than 50 µg/mL; in the assay with Pseudomonas aeruginosa it was greater than 50 µg/mL.
For the compound `COC1/C=C/OC2(C)Oc3c(C)c(O)c4c(O)c(c5c([n-]c6cc(C)cc[n+]65)c4c3C2=O)NC(=O)/C(C)=C\C=C\C(C)C(O)C(C)C(O)C(C)C(OC(C)=O)C1C` (centres undefined), the MIC against Klebsiella pneumoniae was 25 µg/mL (≈ 31.8 µM); with Staphylococcus aureus [1], less than 0.005 µg/mL; in the assay on Salmonella paratyphi, 6 µg/mL (≈ 7.63 µM); with Escherichia coli, 6 µg/mL (≈ 7.63 µM); against Pseudomonas aeruginosa, 15 µg/mL (≈ 19.1 µM). Besides, in the assay with Staphylococcus aureus [2], the ED50 is greater than 10 mg/kg.
As for `CO[C@H]1/C=C/O[C@@]2(C)Oc3c(C)c(O)c4c(O)c(c(/C=N/N5CCN(C)CC5)c(O)c4c3C2=O)NC(=O)/C(C)=C\C=C\[C@H](C)[C@H](O)[C@@H](C)[C@@H](O)[C@@H](C)[C@H](OC(C)=O)[C@@H]1C` [RIFAMPIN], the MIC with Klebsiella pneumoniae was 25 µg/mL (≈ 30.4 µM); against Staphylococcus aureus [1], less than 0.005 µg/mL; in the assay on Salmonella paratyphi, 12 µg/mL (≈ 14.6 µM); with Escherichia coli it was 6 µg/mL (≈ 7.29 µM); against Pseudomonas aeruginosa it was 12 µg/mL (≈ 14.6 µM). For the same compound, the ED50 in the assay on Staphylococcus aureus [3] and with Staphylococcus aureus [4] was 0.14 mg/kg in each case.
For `COC1/C=C/OC2(C)Oc3c(C)c(O)c4c(O)c(c5c([n-]c6ccc(OCc7ccccc7)c[n+]65)c4c3C2=O)NC(=O)/C(C)=C\C=C\C(C)C(O)C(C)C(O)C(C)C(OC(C)=O)C1C` (centres undefined), the MIC in the assay with Klebsiella pneumoniae is greater than 50 µg/mL; against Staphylococcus aureus [1], less than 0.005 µg/mL; in the assay with Salmonella paratyphi, greater than 50 µg/mL; against Escherichia coli, 50 µg/mL (≈ 56.9 µM); in the assay on Pseudomonas aeruginosa, 50 µg/mL (≈ 56.9 µM).
On to `COC1/C=C/OC2(C)Oc3c(C)c(O)c4c(O)c(c5c([n-]c6ccc(C)c[n+]65)c4c3C2=O)NC(=O)/C(C)=C\C=C\C(C)C(O)C(C)C(O)C(C)C(OC(C)=O)C1C` (centres undefined), for which the MIC is 12 µg/mL (≈ 15.3 µM) against Klebsiella pneumoniae; less than 0.005 µg/mL with Staphylococcus aureus [1]; 6 µg/mL (≈ 7.63 µM) in the assay with Salmonella paratyphi; 6 µg/mL (≈ 7.63 µM) with Escherichia coli; 3 µg/mL (≈ 3.82 µM) against Pseudomonas aeruginosa. Moreover, the ED50 is greater than 2.5 mg/kg in the assay on Staphylococcus aureus [3] and greater than 5 mg/kg in the assay on Staphylococcus aureus [4].
For `COC1/C=C/OC2(C)Oc3c(C)c(O)c4c(O)c(c(-[n+]5ccccc5)c(O)c4c3C2=O)NC(=O)/C(C)=C\C=C\C(C)C(O)C(C)C(O)C(C)C(OC(C)=O)C1C.[Br-]` (centres undefined), the MIC in the assay on Klebsiella pneumoniae is greater than 50 µg/mL; against Staphylococcus aureus [1] it was 0.005 µg/mL; in the assay with Salmonella paratyphi it was 50 µg/mL; in the assay on Escherichia coli, greater than 50 µg/mL; in the assay with Pseudomonas aeruginosa, 12 µg/mL. Also, the ED50 in the assay on Staphylococcus aureus [4] is greater than 20 mg/kg.
For `CC[N+](CC)(CC)c1c2c(O)c3c(O)c(C)c4c(c3c1O)C(=O)C(C)(O/C=C/C(OC)C(C)C(OC(C)=O)C(C)C(O)C(C)C(O)C(C)/C=C/C=C(/C)C(=O)N2)O4.[Br-]` (centres undefined), the MIC in the assay on Klebsiella pneumoniae was 50 µg/mL; against Staphylococcus aureus [1] it was 0.005 µg/mL; in the assay on Salmonella paratyphi it was 25 µg/mL; against Escherichia coli, greater than 50 µg/mL; in the assay with Pseudomonas aeruginosa, 12 µg/mL. In the assay on Staphylococcus aureus [4], the ED50 is greater than 20 mg/kg.
For `COC1/C=C/OC2(C)Oc3c(C)c(O)c4c(O)c(c5c([n-]c6c7ccccc7cc[n+]65)c4c3C2=O)NC(=O)/C(C)=C\C=C\C(C)C(O)C(C)C(O)C(C)C(OC(C)=O)C1C` (centres undefined), the MIC against Klebsiella pneumoniae was 12 µg/mL (≈ 14.6 µM); in the assay with Staphylococcus aureus [1], less than 0.005 µg/mL; in the assay with Salmonella paratyphi, 3 µg/mL (≈ 3.65 µM); in the assay with Escherichia coli it was 12 µg/mL (≈ 14.6 µM); against Pseudomonas aeruginosa it was 0.7 µg/mL (≈ 0.852 µM). Also, the ED50 in the assay on Staphylococcus aureus [3] came out at 0.81 mg/kg; in the assay on Staphylococcus aureus [4], 2.22 mg/kg.
With `COC1/C=C/OC2(C)Oc3c(C)c(O)c4c(O)c(c(-[n+]5cccc(C(N)=O)c5)c(O)c4c3C2=O)NC(=O)/C(C)=C\C=C\C(C)C(O)C(C)C(O)C(C)C(OC(C)=O)C1C.[Br-]` (centres undefined), the MIC was greater than 50 µg/mL against Klebsiella pneumoniae; 0.1 µg/mL in the assay on Staphylococcus aureus [1]; greater than 50 µg/mL with Salmonella paratyphi; greater than 50 µg/mL against Escherichia coli; greater than 50 µg/mL in the assay with Pseudomonas aeruginosa. In addition, the ED50 with Staphylococcus aureus [4] is greater than 20 mg/kg.
With `COC1/C=C/OC2(C)Oc3c(C)c(O)c4c(O)c(c5c([n-]c6cccc[n+]65)c4c3C2=O)NC(=O)/C(C)=C\C=C\C(C)C(O)C(C)C(O)C(C)C(OC(C)=O)C1C` (centres undefined), the MIC was 6 µg/mL (≈ 7.77 µM) in the assay with Klebsiella pneumoniae; less than 0.005 µg/mL with Staphylococcus aureus [1]; 3 µg/mL (≈ 3.89 µM) in the assay with Salmonella paratyphi; 3 µg/mL (≈ 3.89 µM) in the assay on Escherichia coli; 6 µg/mL (≈ 7.77 µM) with Pseudomonas aeruginosa. For the same compound, the ED50 in the assay with Staphylococcus aureus [3] turned out to be 0.21 mg/kg; with Staphylococcus aureus [4] it was 10.3 mg/kg.
Take `COC1/C=C/OC2(C)Oc3c(C)c(O)c4c(O)c(c5c([n-]c6c(C)ccc[n+]65)c4c3C2=O)NC(=O)/C(C)=C\C=C\C(C)C(O)C(C)C(O)C(C)C(OC(C)=O)C1C` (centres undefined): the MIC in the assay with Klebsiella pneumoniae is 6 µg/mL (≈ 7.63 µM); in the assay on Staphylococcus aureus [1], less than 0.005 µg/mL; in the assay on Salmonella paratyphi, 6 µg/mL (≈ 7.63 µM); with Escherichia coli, 6 µg/mL (≈ 7.63 µM); against Pseudomonas aeruginosa, 0.7 µg/mL (≈ 0.891 µM). Moreover, the ED50 is 0.47 mg/kg with Staphylococcus aureus [3] and greater than 10 mg/kg in the assay with Staphylococcus aureus [4].
Turning to `COC1/C=C/OC2(C)Oc3c(C)c(O)c4c(O)c(c(-[n+]5ccc(C(C)(C)C)cc5)c(O)c4c3C2=O)NC(=O)/C(C)=C\C=C\C(C)C(O)C(C)C(O)C(C)C(OC(C)=O)C1C.[Br-]` (centres undefined), the MIC against Klebsiella pneumoniae was greater than 50 µg/mL; against Staphylococcus aureus [1], 0.01 µg/mL; in the assay on Salmonella paratyphi, greater than 50 µg/mL; with Escherichia coli, greater than 50 µg/mL; against Pseudomonas aeruginosa, greater than 50 µg/mL.
